Screening data (PubChem)
This is a sample that favours compounds with a hit; in the whole collection about 4.9% have one here.
STAT1 activator: STAT1 signaling activators, primary screen, cell-based, HTS, luciferase reporter; NIH 3T3 STAT1-luciferase reporter, IFN-gamma, luminescence; 100% = IFN-gamma alone, no compound; activation (% of control), % at 5.5 µM; 2.6% of 200,000 active; AID 932, 2007;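 active = activation above the screen-wide mean activation plus 3 SD, cut at about 130% in these data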;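 note: raw ratio to IFN-gamma control signal so 100% means no change and 0% no light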
STAT3 inh: IL-6 driven STAT3 reporter inhibitors, primary screen, U3A cells, luciferase, luminescence, MLSCN library; IL-6 STAT3-luciferase reporter; host cell line lacks STAT1; inhibition, % at 5.5 µM; 0.89% of 190,000 active;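 active = inhibition above the mean inhibition across all screened compounds plus 3 SD, cut at about 44% in these data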;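 note: 0% = DMSO only wells and 100% = 100 µM nifuroxazide control wells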
APP 5'UTR act: activators of APP 5'UTR luciferase reporter, primary screen, SH-SY5Y cells. activation, % at 2 µM. SH-SY5Y APP 5'UTR luciferase reporter, luminescence; zero percent = DMSO vehicle wells. AID 1276, 2008. 1% of 190,000 active;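 active = activation above a set limit, based on mean plus 3 SD of controls, cut at about 140% in these data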
STAT3 act: IL-6 driven STAT3 reporter potentiators, primary screen, U3A cells, luciferase, luminescence, MLSCN library; IL-6 STAT3-luciferase reporter; 100% = signal with IL-6 EC80 alone; activation (% of control), % at 5.6 µM; 0.91% of 190,000 active;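 active = activation above the screen-wide mean of compound activation plus 3 SD, cut at about 130% in these data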;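 note: 0% = background luminescence of wells with medium and substrate only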
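Material: STAT3-luciferase reporter U3A cells. Controls: IL-6-treated wells, 100% activation. Read-out: % activation versus median of IL-6-stimulated wells. Probe or stimulus: IL-6 stimulus at 33 ng/mL final. Timing: compound 1 h, then IL-6 6 h at 37 °C. Signal: reporter luminescence signal.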
NF-kB neuron act: activators of NF-kB expression in neurons, primary screen, cell-based, HTS; human neuronal cells, NF-kB reporter expression; active compounds read high; AID 1239, 2008; fold change at 12.5 µM; 1.6% of 190,000 active; in the data active = fold change above about 3.3
STAT1 blocker: STAT1 signaling inhibitors, primary screen, cell-based, HTS, luciferase reporter; 0.35% of 200,000 active; inhibition, % at 5.5 µM; NIH 3T3 STAT1-luciferase reporter, IFN-gamma, luminescence;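 active = inhibition above a set limit, the mean inhibition across all tested compounds plus 3 SD, cut at about 34% in these data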;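 note: 0% = IFN-gamma with DMSO and 100% = IFN-gamma with 300 µM nifuroxazide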
STAT1 act conf: STAT1 signaling activators, confirmation, cell-based, HTS, luciferase reporter. activation (% of control), % at 5.7 µM. 97% of 1,200 active. NIH 3T3 STAT1-luciferase reporter, IFN-gamma potentiation, luminescence; 100% = IFN-gamma EC80 alone, no compound. shares compounds with STAT1 activator;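 active = activation above a set limit carried over from the earlier primary STAT1 screen, cut at about 140% in these data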;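 note: simple ratio to median IFN-gamma plus DMSO wells so 0% means no light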
NFkB act STAT1ct: NF-kB reporter activators, TNF-alpha stimulated, counter-screen for STAT1 activator project, cell-based, HEK293T, luciferase luminescence; shares compounds with STAT1 activator; 100% = TNF-alpha with vehicle only; activation (% of control), % at 5.7 µM; 43% of 1,200 active;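 active = activation above the mean of solvent-only control wells plus 3 SD, set per campaign, cut at about 130% in these data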;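 note: TNF-alpha given at a submaximal dose yielding about 80% of full reporter signal; values are well signal over median control so 100% means no change and 0% no light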
STAT3 act 2: STAT3 reporter activation by STAT1 hits, confirmation, counter-screen for STAT1 activator project, U3A cells, luciferase, luminescence | shares compounds with STAT1 activator | activation (% of control), % at 5.7 µM | 46% of 1,200 active | IL-6; cells lack STAT1; 100 = IL-6 alone, no compound effect;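 active = activation above the solvent-only control well mean plus 3 SD, set per plate batch, cut at about 110% in these data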;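 note: 0% = no luminescence and 100% = median IL-6 plus DMSO wells; higher means more STAT3 reporter activation so hits are non-selective activators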
* hit, by the source's call; . = no result shown.

SMILES	STAT1 activator	STAT3 inh	APP 5'UTR act	STAT3 act	NF-kB neuron act	STAT1 blocker	STAT1 act conf	NFkB act STAT1ct	STAT3 act 2
CCCCNc1ncnc2c1cnn2-c1ccc(Cl)cc1	158.0*	-13.9	-33.5	111.5	7.2*	-60.8	249.2*	140.2*	105.7
Cc1nn(-c2ccccc2)c(N)c1N=Nc1ccc(Cl)cc1	155.1*	10.8	107.8	93.0	4.51*	-61.1	182.9*	129.1	107.8
COc1ccc2c(c1)C(C)=CC(C)(C)N2S(=O)(=O)c1ccc(C)cc1	100.0	-11.8	-84.3	111.3	2.63	-1.5	.	.	.
Fc1ccc(NC(=S)N2CCc3ccccc3C2)c(F)c1	105.7	-1.7	-7.6	110.4	1.09	-6.0	.	.	.
CN(CCC1CCCCO1)C(=O)CCc1nnc(CCCCc2ccccc2)o1 (stereo not drawn)	96.4	6.5	20.7	99.4	1.65	3.7	.	.	.
O=C(CC1Nc2ccccc2NC1=O)c1ccccc1 (stereo not drawn)	156.2*	-29.2	33.1	127.6	2.52	-61.3	206.2*	129.7	165.2*
c1csc(C2=NNC(=NC3CCCCC3)SC2)c1	155.1*	0.9	137.0*	106.8	2.46	-58.2	167.6*	119.3	109.5
CCOc1ccc(N/C(C)=C\C(=O)c2ccc3c(c2)OCCO3)cc1	156.2*	14.4	36.0	90.4	3.37*	-63.4	219.9*	134.0*	105.1
CCc1ccc(/C=C2\CN(CC)Cc3c2nc2ccccc2c3C(=O)O)cc1	101.7	3.5	-4.7	106.9	1.11	-1.9	.	.	.
Cc1ccc(NCc2nc3ccccc3n2C)cc1	152.7*	-25.9	175.3*	126.6	5.34*	-57.7	183.2*	133.1	189.7*
O=C(NCCNC1CCC(c2ccccc2)CC1)c1cccs1 (stereo not drawn)	98.6	2.2	8.6	103.1	0.79	1.1	.	.	.
Oc1csc(Cc2nc(-c3ccc(Br)cc3)cs2)n1	166.7*	-15.3	50.0	126.9	1.87	-74.0	177.0*	134.0*	123.5*
COc1cc(C2C(C#N)=C(N)OC3=C2C(=O)CCC3)c([N+](=O)[O-])cc1OC (stereo not drawn)	99.2	9.7	-6.6	98.2	0.96	0.9	.	.	.
CC(C)C(C)(C#N)NC(=O)CSc1nc2scc(-c3ccc(F)cc3)c2c(=O)n1Cc1ccccc1 (stereo not drawn)	90.7	0.5	-3.2	96.1	0.68	10.3	.	.	.
Cc1ccc(-c2cc(N)n[nH]2)cc1	106.9	-36.3	-8.2	130.8	1.45	-7.5	.	.	.
Cc1nc2c(N=Nc3ccccc3F)c(N)nn2c(N)c1C#N	166.0*	-16.4	-8.3	117.0	0.77	-71.3	146.0*	125.2	123.4*
CCOc1ccc(C(=O)Nc2ccc(Cl)cn2)cc1Cl	157.6*	17.0	153.0*	87.4	4.86*	-63.0	187.6*	136.6*	99.0
O=C(NC1=NCCS1)c1ccc(-c2ccc(Cl)cc2)o1	155.6*	21.9	118.9	84.3	4.62*	-60.7	186.9*	126.1	94.4
CCN(CC)c1ccc(NC(=O)c2ccccc2F)cc1	163.5*	25.0	110.9	81.7	6.08*	-69.5	192.3*	123.5	95.7
Nc1ccccc1Nc1cc(-c2ccccc2)nn1-c1ccccc1	109.0	3.6	-3.1	98.8	1.18	-10.0	.	.	.
Nc1nc2ccccc2n1/N=C/c1ccc(-c2ccccc2)o1	155.0*	21.7	93.9	84.3	1.7	-60.5	160.4*	120.6	98.7
CCCCNS(=O)(=O)c1ccc(NC(=O)C(Sc2ccccc2)c2ccccc2)cc1 (stereo not drawn)	91.6	-13.9	4.7	109.3	0.57	9.5	.	.	.
Cc1cccc(C(=O)N2CCC(Cc3ccccc3)CC2)c1[N+](=O)[O-]	100.6	-17.1	9.8	111.9	0.89	-0.7	.	.	.
Cc1ccc(N2CCN(c3ccc(NCc4nc5ccccc5n4C)cc3)CC2)cc1	98.9	-11.7	-14.8	113.7	0.96	1.2	.	.	.
CC(Sc1nnnn1-c1ccccc1)C(=O)Nc1ccc(Cl)cn1 (stereo not drawn)	95.5	7.8	11.2	96.2	0.98	4.9	.	.	.
SMILES	STAT1 activator	STAT3 inh	APP 5'UTR act	STAT3 act	NF-kB neuron act	STAT1 blocker	STAT1 act conf	NFkB act STAT1ct	STAT3 act 2
Nc1nn(-c2ccccc2)c(N)c1N=Nc1ccccc1F	219.3*	3.4	180.8*	97.9	13.8*	-133.2	305.6*	124.9	107.1
CCCCOCCCNC(=O)c1ccc([N+](=O)[O-])c(C)c1	103.5	10.4	-17.0	92.4	0.97	-4.3	.	.	.
Cc1ccc(-c2csc(NC(=O)CN3C(=O)CCC3=O)n2)cc1	102.5	17.8	3.5	86.5	1.25	-2.1	.	.	.
O=C(NC1CCCC1)c1cc(-c2cccs2)on1	172.9*	2.6	121.2	97.4	9.67*	-79.0	204.9*	147.1*	114.6*
Brc1csc(/C=N/Nc2nc3ccccc3s2)c1	190.1*	-14.5	161.5*	114.1	4.39*	-100.8	248.2*	149.4*	133.9*
O=c1c2ccccc2nc(/C=C/c2ccc([N+](=O)[O-])o2)n1CCCO	151.4*	-1.6	-22.9	105.3	1.03	-57.5	167.4*	157.1*	105.0
CC1=CC(c2ccccc2)=Nc2ccc(C)cc2N1	164.7*	31.0	181.9*	76.1	5.39*	-73.6	202.2*	130.1	130.8*
CC(=O)Nc1cccc(-c2csc(Nc3ncccn3)n2)c1	252.3*	15.2	135.1*	89.2	1.72	-166.8	304.0*	130.3	112.9*
Cc1ccc(Nc2nc3ccccc3s2)c(C)c1	182.3*	26.3	167.6*	77.8	6.37*	-92.6	220.2*	109.3	97.8
CC(C)c1csc(CN2CCC(N3CCC(C(=O)NCC4CCCO4)CC3)CC2)n1 (stereo not drawn)	98.7	2.6	-0.8	102.3	1.1	0.1	.	.	.
